Screening data (PubChem)
Rows were chosen to be rich in hits. Some 2.2% of all compounds tested hit in one or more screens of this group.
M5 PAM = human M5 muscarinic receptor positive allosteric modulators, primary screen, CHO-K1 cells, Fluo-8 calcium fluorescence | AID 624038, 2012 | activation, % at 3 µM | Muscarinic acetylcholine receptor M5 (Homo sapiens), P08912 | 360,000 compounds, 0.3% hits | CHO-K1 hM5, ACh EC20 PAM; 0% = ACh EC20, 100% = ACh EC100;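 active = activation above the run cutoff, the mean activation of all test compounds plus 3 SD, cut at about 18% in these data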
Target sequence (P08912 whole entry, looked up): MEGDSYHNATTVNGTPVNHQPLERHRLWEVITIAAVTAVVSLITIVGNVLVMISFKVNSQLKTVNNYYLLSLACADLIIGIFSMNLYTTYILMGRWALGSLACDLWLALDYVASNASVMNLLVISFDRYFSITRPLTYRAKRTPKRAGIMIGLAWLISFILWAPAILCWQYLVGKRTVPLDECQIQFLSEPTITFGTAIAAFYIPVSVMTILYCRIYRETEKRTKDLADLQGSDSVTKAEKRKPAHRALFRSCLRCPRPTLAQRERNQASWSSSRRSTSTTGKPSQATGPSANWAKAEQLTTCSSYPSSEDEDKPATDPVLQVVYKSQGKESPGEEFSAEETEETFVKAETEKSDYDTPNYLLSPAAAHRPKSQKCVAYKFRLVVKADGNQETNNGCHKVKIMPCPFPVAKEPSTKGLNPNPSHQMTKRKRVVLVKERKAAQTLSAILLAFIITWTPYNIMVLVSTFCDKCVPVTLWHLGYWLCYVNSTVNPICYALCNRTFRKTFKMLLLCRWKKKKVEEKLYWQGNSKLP
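Test system: CHO-K1 hM5 cells / Doses: single-point, 3 µM nominal / Times: Post-acetylcholine fluorescence recording 140 s / Technique: Fluo-8 calcium fluorescence / Measure: Max/basal fluorescence ratio as % of EC20–EC100 ACh window / Benchmarks: low control EC20 acetylcholine (0%), high control EC100 acetylcholine (100%) / Replicates: one well per compound, no replicates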
M5 antag = human M5 muscarinic receptor antagonists, primary screen, CHO cells, Fluo-8 calcium fluorescence. Muscarinic acetylcholine receptor M5 (Homo sapiens), P08912. CHO-hM5 cells, ACh EC80. inhibition, % at 3 µM. 360,000 compounds, 0.59% hits;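 active = inhibition above a per-plate cutoff, the mean of that plate's test compounds plus 3 SD, cut at about 27% in these data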;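 note: 0% = acetylcholine EC80 with DMSO and 100% = DMSO without agonist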
M1 ag = human M1 muscarinic receptor agonists, primary screen, Fluo-8 calcium fluorescence, CHO-K1 cells, HTS; Muscarinic acetylcholine receptor M1 (Homo sapiens), P11229; CHO-K1 hM1, agonist mode; 0% DMSO, 100% acetylcholine EC100; activation, % at 3 µM; 360,000 compounds, 0.33% hits; AID 588814, 2011;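 active = activation above the run's mean compound activation plus 3 SD, cut at about 16% in these data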;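 note: peak over basal fluorescence ratio within a 140 s kinetic read after compound addition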
M1 PAM = human M1 muscarinic receptor positive allosteric modulators, primary screen, CHO-K1 cells, Fluo-8 calcium fluorescence, 1536-well; activation, % at 3 µM; CHO-K1 hM1, ACh EC20; 0% = ACh EC20, 100% = maximal ACh; 360,000 compounds, 0.088% hits; Muscarinic acetylcholine receptor M1 (Homo sapiens), P11229; AID 588819, 2011; in the data active = activation above about 19%, passing the limit was not always enough
CHRM5 agonist = human M5 muscarinic receptor agonists, primary screen, CHO-K1 cells, Fluo-8 calcium fluorescence; Muscarinic acetylcholine receptor M5 (Homo sapiens), P08912; 360,000 compounds, 0.19% hits; CHO-K1 hM5 cells; 0% DMSO wells, 100% maximal acetylcholine response; activation, % at 3 µM;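 active = activation above the run's mean over test compounds plus 3 SD, cut at about 23% in these data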;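 note: signal is peak over basal fluorescence ratio across the kinetic read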
M1 antag = human M1 muscarinic receptor antagonists, primary screen, CHO-K1 cells, Fluo-8 calcium fluorescence, 1536-well | Muscarinic acetylcholine receptor M1 (Homo sapiens), P11229 | CHO-K1 hM1, ACh EC80 antagonist | inhibition, % at 3 µM | 360,000 compounds, 1.3% hits | AID 588852, 2011;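 active = percent inhibition above its own plate's cutoff, namely the mean of that plate's compound wells plus 3 SD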;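 note: peak over basal fluorescence ratio during 140 s after agonist addition; 0% = ACh EC80 plus DMSO and 100% = DMSO alone without agonist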
Active calls of the source: *.

Results for COc1ccc(C(=O)C2CCCN(C3Cc4ccccc4C3)C2)c(OC)c1 (stereo unspecified) ?
M5 PAM: -10.8; M5 antag: -2.1; M1 ag: -14.5; M1 PAM: -30.7; CHRM5 agonist: -10.2; M1 antag: 28.9*

Results for CCCCn1c(=O)[nH]c2nc3cc(N)ccc3nc2c1=O ?
M5 PAM: -10.9; M5 antag: 15.7; M1 ag: 25.3*; M1 PAM: -9.7; CHRM5 agonist: 21.8; M1 antag: 22.7

What do the screens show for `O=C1c2ccccc2-c2onc3ccc(NCc4ccco4)c1c23`?
M5 PAM: -10.0; M5 antag: 21.7; M1 ag: 36.4*; M1 PAM: -13.3; CHRM5 agonist: 16.1; M1 antag: 43.6*

How did Cc1ccccc1C(=O)NNC(=S)NC(=O)c1cccs1 do in these assays?
M5 PAM: -10.9; M5 antag: 14.7; M1 ag: 51.1*; M1 PAM: -15.3; CHRM5 agonist: 15.3; M1 antag: 12.5

What do the screens show for `COc1ccc(CNC(=O)CCC2N=C3c4ccccc4N=C(SCC(=O)NCC4CCCO4)N3C2=O)cc1` (stereo unspecified)?
M5 PAM: 1.3; M5 antag: -16.3; M1 ag: -5.1; M1 PAM: 9.1; CHRM5 agonist: -4.8; M1 antag: -16.5

Results for CCN(Cc1ccc(C#CCCO)cc1)CC1CCCN(CCc2cccc(F)c2)C1 (stereo unspecified) ?
M5 PAM: -31.1; M5 antag: 0.8; M1 ag: -8.2; M1 PAM: -28.4; CHRM5 agonist: -22.4; M1 antag: 51.9*

How did CCn1ccnc1C(O)(c1ccccc1)c1ccccc1 do in these assays?
M5 PAM: 0.7; M5 antag: 4.4; M1 ag: -8.4; M1 PAM: 7.4; CHRM5 agonist: -10.9; M1 antag: -16.2

Results for Cc1cc(C)nc(/N=C(\N)Nc2ccc(-c3ccccc3)cc2)n1 ?
M5 PAM: -18.0; M5 antag: 14.3; M1 ag: 5.4; M1 PAM: -15.7; CHRM5 agonist: 28.0*; M1 antag: 11.9

Results for CCOC(=O)[C@@H]1CSCCS(=O)(=O)N1Cc1ccccc1Br ?
M5 PAM: -8.1; M5 antag: -3.2; M1 ag: 1.0; M1 PAM: 4.5; CHRM5 agonist: 0.7; M1 antag: 1.4

How did CN(C)c1ccc(NC(=O)CCN2CCN(c3ccccn3)CC2)cc1 do in these assays?
M5 PAM: -5.1; M5 antag: 5.6; M1 ag: -10.2; M1 PAM: 2.5; CHRM5 agonist: -3.4; M1 antag: 2.6

How did CC(C)CN1CCC(=O)N(CCSc2ccccc2)CC1 do in these assays?
M5 PAM: 10.1; M5 antag: -0.9; M1 ag: 34.4*; M1 PAM: 0.1; CHRM5 agonist: -8.4; M1 antag: 5.5

What do the screens show for `COC(=O)c1cnc(Nc2nc(C(N)Cc3ccccc3)cs2)nc1C(F)(F)F` (stereo unspecified)?
M5 PAM: -2.5; M5 antag: 6.5; M1 ag: 14.6; M1 PAM: 26.0*; CHRM5 agonist: 4.8; M1 antag: -12.1

What do the screens show for `Cc1nc(-c2cccc(NC(=O)C3CCCCC3)c2)cs1`?
M5 PAM: 26.0*; M5 antag: -28.9; M1 ag: -2.7; M1 PAM: 15.7; CHRM5 agonist: -1.1; M1 antag: -6.4

What do the screens show for `COC(=O)c1ccc2nc(-c3ccc(F)cc3)c(Cc3cccc(F)c3)n2c1`?
M5 PAM: -23.6; M5 antag: 35.9*; CHRM5 agonist: -5.5

What do the screens show for `O=C(NCc1ccccc1C(F)(F)F)c1cccc2c1C(=O)c1ccc(N3CCC(N4CCCCC4)CC3)cc1S2(=O)=O`?
M5 PAM: -13.2; M5 antag: 19.5; M1 ag: 1.8; M1 PAM: -27.6; CHRM5 agonist: 5.4; M1 antag: 39.3*

Results for N#Cc1cc(C(=O)c2cc(F)ccc2O)cn(-c2nccs2)c1=O ?
M5 PAM: -22.8; M5 antag: 29.4*; M1 ag: 53.9*; M1 PAM: -17.3; CHRM5 agonist: 61.7*; M1 antag: 33.8

How did CC(C)[C@H](NS(=O)(=O)c1ccc2c(c1)OCCO2)C(=O)OCC(=O)Nc1cc(Cl)ccc1Cl do in these assays?
M5 PAM: -17.6; M5 antag: 25.2; M1 ag: 0.9; M1 PAM: -16.4; CHRM5 agonist: 2.9; M1 antag: 30.6*

How did CC(=O)Nc1ccc(S(=O)(=O)N2CCN(Cc3cccs3)CC2)cc1 do in these assays?
M5 PAM: -10.9; M5 antag: -5.7; M1 ag: -2.0; M1 PAM: 10.1; CHRM5 agonist: 0.7; M1 antag: -7.7

Results for OCCn1ccc(-c2ccccc2OCc2ccc(F)cc2)n1 ?
M5 PAM: 7.2; M5 antag: -10.2; M1 ag: -8.1; M1 PAM: -1.0; CHRM5 agonist: -7.2; M1 antag: -2.9

What do the screens show for `CC(C(=O)Nc1ccc(S(=O)(=O)N2CCCC2)cc1)N1CCCC(C(N)=O)C1` (stereo unspecified)?
M5 PAM: -5.5; M5 antag: 8.9; M1 ag: -7.2; M1 PAM: -16.8; CHRM5 agonist: -2.2; M1 antag: 38.4*

Results for Cc1nn(-c2ccc(F)cc2)c(Cl)c1/C=C(\CCC(=O)O)c1nc2ccccc2s1 ?
M5 PAM: -3.4; M5 antag: 3.8; M1 ag: -1.2; M1 PAM: 4.7; CHRM5 agonist: 0.4; M1 antag: -2.3

How did O=C(Nc1ccc(N2CCOCC2)nc1)c1ccccc1Cl do in these assays?
M5 PAM: 7.3; M5 antag: -6.1; M1 ag: -3.7; M1 PAM: 8.0; CHRM5 agonist: 5.3; M1 antag: -6.2

What do the screens show for `Cc1cc(C)c(S(=O)(=O)Nc2cccc(S(=O)(=O)NC3=NCCC3)c2)c(C)c1`?
M5 PAM: 6.5; M5 antag: 4.7; M1 ag: -3.9; M1 PAM: 8.3; CHRM5 agonist: -3.9; M1 antag: -3.4
